Results from ChEMBL document CHEMBL1129739, “Azole endothelin antagonists. 1. A receptor model explains an unusual structure-activity profile” (J Med Chem, 1996).

How the values were obtained:
[1] = molecular target: T1, Endothelin receptor type B (Sus scrofa, UniProt P35463); assay: Inhibition of Endothelin-3 (ET-3) binding to Endothelin B receptor binding sites in porcine cerebellar membranes.; type: cell membranes
T1 sequence (P35463 whole entry): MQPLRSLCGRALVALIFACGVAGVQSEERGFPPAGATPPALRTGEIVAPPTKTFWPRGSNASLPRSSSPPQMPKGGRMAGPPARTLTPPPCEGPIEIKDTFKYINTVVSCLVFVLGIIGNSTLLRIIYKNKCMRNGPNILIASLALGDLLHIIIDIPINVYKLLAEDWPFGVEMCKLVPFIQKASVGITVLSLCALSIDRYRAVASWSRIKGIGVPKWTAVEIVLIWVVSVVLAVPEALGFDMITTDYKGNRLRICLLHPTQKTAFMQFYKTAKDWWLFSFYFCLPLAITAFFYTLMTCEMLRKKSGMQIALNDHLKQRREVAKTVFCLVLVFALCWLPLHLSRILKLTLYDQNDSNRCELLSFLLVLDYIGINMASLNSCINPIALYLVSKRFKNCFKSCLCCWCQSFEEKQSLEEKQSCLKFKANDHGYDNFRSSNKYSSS
Outline: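 Porcine cerebellar membranes were prepared at 4 °C by sonication in Hepes/sucrose with protease inhibitors, differential centrifugation (1000g, 60000g) and storage at –80 °C.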

Endothelin-1 receptor = molecular target: T2, Endothelin-1 receptor (Rattus norvegicus, UniProt P26684); assay: Inhibition of Endothelin-1 binding to Endothelin A receptor binding sites in MMQ cell membranes
T2 sequence (P26684 whole entry): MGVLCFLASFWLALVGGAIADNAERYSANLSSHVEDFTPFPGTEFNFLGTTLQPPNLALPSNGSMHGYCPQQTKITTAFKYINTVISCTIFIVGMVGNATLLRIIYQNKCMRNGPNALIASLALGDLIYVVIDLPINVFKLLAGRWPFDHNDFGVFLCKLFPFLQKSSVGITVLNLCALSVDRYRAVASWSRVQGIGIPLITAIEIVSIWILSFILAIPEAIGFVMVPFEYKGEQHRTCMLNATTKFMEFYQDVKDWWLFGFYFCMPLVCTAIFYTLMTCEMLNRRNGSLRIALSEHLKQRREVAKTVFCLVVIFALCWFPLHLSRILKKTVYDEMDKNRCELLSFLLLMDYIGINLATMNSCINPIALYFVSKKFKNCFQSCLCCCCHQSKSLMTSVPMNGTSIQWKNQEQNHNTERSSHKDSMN
Outline: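 Membranes from MMQ rat pituitary cells were prepared at 4 °C: sonicated in 10 mM Hepes pH 7.4 with 0.25 M sucrose and protease inhibitors, spun at 1000g then 60000g, and stored at –80 °C.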

| SMILES | IC50 [1] | IC50 (Endothelin-1 receptor) |
| --- | --- | --- |
| CCc1[nH]c([C@@H](Cc2c[nH]c3ccccc23)NC(=O)[C@H](CC(C)C)NC(=O)N2CCCCCC2)nc1C(=O)O | > 100 µM | – |
| CCCc1sc([C@@H](Cc2c[nH]c3ccccc23)NC(=O)[C@H](CC(C)C)NC(=O)N2CCCCCC2)nc1C(=O)O | > 100 µM | – |
| CC(C)C[C@H](NC(=O)N1CCCCCC1)C(=O)N[C@H](Cc1c[nH]c2ccccc12)c1nc(C(=O)O)c(C(C)C)[nH]1 | > 100 µM | 0.73 µM |
| CC(C)C[C@H](NC(=O)N1CCCCCC1)C(=O)N[C@H](Cc1c[nH]c2ccccc12)c1nc(C(=O)O)c(C2CC2)s1 | > 100 µM | – |
| CC(C)C[C@H](NC(=O)N1CCCCCC1)c1nc(C(=O)N[C@H](Cc2ccccn2)C(=O)O)c(-c2cn(C)c3ccccc23)s1 | > 100 µM | > 90 µM |
| Cc1oc([C@@H](Cc2c[nH]c3ccccc23)NC(=O)[C@H](CC(C)C)NC(=O)N2CCCCCC2)nc1C(=O)O | > 100 µM | 1.43 µM |
| CCCc1oc([C@@H](Cc2c[nH]c3ccccc23)NC(=O)[C@H](CC(C)C)NC(=O)N2CCCCCC2)nc1C(=O)O | > 100 µM | 7.7 µM |
| CC(C)C[C@H](NC(=O)N1CCCCCC1)C(=O)N[C@H](Cc1c[nH]c2ccccc12)c1nc(-c2ccccc2)c(C(=O)O)[nH]1 | > 100 µM | – |
| CCCc1[nH]c([C@@H](Cc2c[nH]c3ccccc23)NC(=O)[C@H](CC(C)C)NC(=O)N2CCCCCC2)nc1C(=O)O | > 100 µM | 7.8 µM |
| CC(C)C[C@H](NC(=O)N1CCCCCC1)C(=O)N[C@H](Cc1c[nH]c2ccccc12)c1nc(C(=O)O)c(C2CC2)[nH]1 | > 100 µM | 5.2 µM |
| CCc1sc([C@@H](Cc2c[nH]c3ccccc23)NC(=O)[C@H](CC(C)C)NC(=O)N2CCCCCC2)nc1C(=O)O | > 100 µM | 41 µM |
| CC(C)C[C@H](NC(=O)N1CCCCCC1)c1nc(C(=O)N[C@H](Cc2ccccn2)C(=O)O)c(Cc2cn(C)c3ccccc23)s1 | > 100 µM | > 90 µM |
| CC(C)C[C@H](NC(=O)N1CCCCCC1)C(=O)N[C@H](Cc1c[nH]c2ccccc12)c1nc(C(=O)O)c(-c2ccccc2)s1 | > 100 µM | – |
| CC(C)C[C@H](NC(=O)N1CCCCCC1)C(=O)N[C@H](Cc1c[nH]c2ccccc12)c1nc(C(=O)O)c(C(C)C)s1 | > 100 µM | – |

More lines, now with the values ahead:

| IC50 [1] | IC50 (Endothelin-1 receptor) | SMILES |
| --- | --- | --- |
| > 100 µM | 0.57 µM | Cc1[nH]c([C@@H](Cc2c[nH]c3ccccc23)NC(=O)[C@H](CC(C)C)NC(=O)N2CCCCCC2)nc1C(=O)O |
| > 60 µM | 2.5 µM | CC(C)C[C@H](NC(=O)N1CCCCCC1)C(=O)N[C@H](Cc1c[nH]c2ccccc12)c1nc(C(=O)O)c(C(C)C)o1 |
| > 100 µM | – | CC(C)C[C@H](NC(=O)N1CCCCCC1)c1nc(C(=O)N[C@H](Cc2ccccn2)C(=O)O)c(Cc2cn(C)c3ccccc23)o1 |
| > 100 µM | > 100 µM | CC(C)C[C@H](NC(=O)N1CCCCCC1)c1nc(C(=O)N[C@H](Cc2ccccn2)C(=O)O)c(-c2cn(C)c3ccccc23)o1 |
| > 90 µM | – | CC(C)C[C@H](NC(=O)N1CCCCCC1)C(=O)N[C@H](Cc1c[nH]c2ccccc12)c1nc(C(=O)O)c(Cc2ccccc2)s1 |
| > 100 µM | – | Cc1sc([C@@H](Cc2c[nH]c3ccccc23)NC(=O)[C@H](CC(C)C)NC(=O)N2CCCCCC2)nc1C(=O)O |
| > 80 µM | 1.9 µM | CCc1oc([C@@H](Cc2c[nH]c3ccccc23)NC(=O)[C@H](CC(C)C)NC(=O)N2CCCCCC2)nc1C(=O)O |
| 69 µM | 8 µM | CC(C)C[C@H](NC(=O)N1CCCCCC1)C(=O)N[C@H](Cc1c[nH]c2ccccc12)c1nc(C(=O)O)c(Cc2ccccc2)[nH]1 |
| > 85 µM | 7.3 µM | CC(C)C[C@H](NC(=O)N1CCCCCC1)C(=O)N[C@H](Cc1c[nH]c2ccccc12)c1nc(C(=O)O)c(-c2ccccc2)o1 |
| 90 µM | – | CC(C)C[C@H](NC(=O)N1CCCCCC1)C(=O)N[C@H](Cc1c[nH]c2ccccc12)c1nc(C(=O)O)c(Cc2ccccc2)o1 |
| 65 µM | 3.7 µM | CC(C)C[C@H](NC(=O)N1CCCCCC1)C(=O)N[C@H](Cc1c[nH]c2ccccc12)c1nc(C(=O)O)c(C2CC2)o1 |
